Data from PMC7903221 (Bioorganic & medicinal chemistry, 2020).

Experiments:
NCI-H1975 = assay: MTT assay, NCI-H1975; assay type: cell-based, human; conditions: read-out: IC50 Value NCI-H1975, 72 hours
Procedure, shortened: (§1)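 Human NSCLC lines were kept in RPMI 1640 with 10% FBS at 37 °C, 5% CO2, passaged every 2–3 days. Cells were seeded at 5,000–7,000/well depending on line and left 24 h. Test compound in DMSO/water (1 mM stock) was added at final 1, 4, 16 and 32 μM in medium, 6 replicates, for 72 h. MTT was applied for 3–4 h, then medium was replaced by DMSO for 15 min and OD read at 540 nm. IC50 is growth inhibition of 50% versus untreated cells.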

HCC827 = assay: MTT assay, HCC827; assay type: cell-based, human; conditions: read-out: IC50 Value HCC827, 72 hours
Procedure, shortened: as §1

A549 = assay: MTT assay, A549; assay type: cell-based, human; conditions: read-out: IC50 Value A549, 72 hours
Procedure, shortened: as §1

NCI-H460 [1] = assay: MTT assay, NCI-H460; assay type: cell-based, human; conditions: read-out: IC50 Value NCI-H460, 72 hours
Procedure, shortened: as §1

[2] = system: NSCLC cell lines (NCI-H460, NCI-H1975, HCC827, and A549); assay: MTT assay, panel of four NSCLC cell lines; assay type: cell-based, human
Procedure, shortened: as §1

nine NSCLC cell lines = assay: NCI-60 one-dose assay, average over nine NSCLC cell lines; assay type: cell-based; conditions: Homo sapiens, 48 h, read-out: Growth % Average
Procedure, shortened: (§2)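 NCI DTP single-dose screen. Cells were seeded at a density tied to doubling rate and incubated 24 h, then exposed to test compound at 10 μM for 48 h. Growth percentage is relative to the starting cell population: positive means net growth, negative means cell loss. It is given per NSCLC line or as the mean across the nine NSCLC lines.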

NCI-H23 = assay: NCI-60 five-dose assay, NCI-H23; assay type: cell-based, human; conditions: 48 hours, total growth inhibition
C57BL/6 mice = assay: Preliminary in vivo toxicity study; conditions: 20 mg/kg IP on days 0, 7, 14 and 29
EKVX = assay: NCI-60 five-dose assay, EKVX; assay type: cell-based, human; conditions: 48 hours, total growth inhibition
HOP-92 = assay: NCI-60 five-dose assay, HOP-92; assay type: cell-based, human; conditions: 48 hours, total growth inhibition
NCI-H522 [3] = assay: NCI-60 one-dose assay, NCI-H522; assay type: cell-based; conditions: Homo sapiens, NCI-H522, 48 h, read-out: Growth % NCI-H522
Procedure, shortened: as §2

A549/ATCC = assay: NCI-60 five-dose assay, A549/ATCC; assay type: cell-based; conditions: 48 hours, total growth inhibition
NSCLC cell lines = assay: NCI-60 five-dose assay, ranges over NSCLC cell lines; assay type: cell-based; conditions: Homo sapiens; for GI50: read-out: GI50 values, range over NSCLC cell lines; for CC50: read-out: LC50 values, range over NSCLC cell lines
NCI-H522 [4] = assay: NCI-60 five-dose assay, NCI-H522; assay type: cell-based, human; conditions: 48 hours, total growth inhibition
HOP-62 = assay: NCI-60 five-dose assay, HOP-62; assay type: cell-based, human; conditions: 48 hours, total growth inhibition
NCI-H460 [5] = assay: NCI-60 five-dose assay, NCI-H460; assay type: cell-based, human; conditions: 48 hours, total growth inhibition
NCI-H226 = assay: NCI-60 five-dose assay, NCI-H226; assay type: cell-based, human; conditions: 48 hours, total growth inhibition
NCI-H322M = assay: NCI-60 five-dose assay, NCI-H322M; assay type: cell-based, human; conditions: 48 hours, total growth inhibition
NCI-H460 [6] = assay: NCI-60 one-dose assay, NCI-H460; assay type: cell-based; conditions: Homo sapiens, NCI-H460, 48 h, read-out: Growth % NCI-H460
Procedure, shortened: as §2

With `N.N.[Cl][Pt][Cl]` [Cisplatin, cisplatin] as the compound, how does the IC50 (NCI-H1975) read?
Its IC50 is 3 µM.

What about the IC50 (HCC827) of the same compound?
The IC50 was 9 µM.

What about the IC50 (A549) of the same compound?
Its IC50 is 5 µM.

And the IC50 (NCI-H460 [1])?
The IC50 was 6 µM.

Which results are given for `[Br-].[Br-].c1ccc2cc(Cn3cc[n+](Cn4cc[n+](Cc5ccc6ccccc6c5)c4)c3)ccc2c1` [Compound 1, 1-(naphthalen-2-ylmethyl)-3-((3-(naphthalen-2-ylmethyl)-imidazolium-1-yl)methyl)-imidazolium bromide]?
IC50 values for three of the four cell lines ([2]; MTT, 72 hours, three of the four cell lines tested): above the testing concentration; activity at 10 µM (nine NSCLC cell lines): 79.5%

For `c1ccc2cc(Cn3cc[n+](CCn4cc[n+](Cc5ccc6ccccc6c5)c4)c3)ccc2c1` [Compound 2, 1-(naphthalen-2-ylmethyl)-3-(2-(3-(naphthalen-2-ylmethyl)-imidazolium-1-yl)ethyl)-imidazolium bromide], which activity at 10 µM (nine NSCLC cell lines) is on record?
Its activity at 10 µM is 80.9%.

With `c1ccc2cc(Cn3cc[n+](CCCn4cc[n+](Cc5ccc6ccccc6c5)c4)c3)ccc2c1` [Compound 3, 1-(naphthalen-2-ylmethyl)-3-(3-(3-(naphthalen-2-ylmethyl)-imidazolium-1-yl)propyl)-imidazolium bromide] as the compound, how does the activity at 10 µM (nine NSCLC cell lines) read?
The activity at 10 µM was 72.8%.

How did the activity at 10 µM (nine NSCLC cell lines) turn out when `c1ccc2cc(Cn3cc[n+](CCCCCn4cc[n+](Cc5ccc6ccccc6c5)c4)c3)ccc2c1` [Compound 5, 1-(naphthalen-2-ylmethyl)-3-(5-(3-(naphthalen-2-ylmethyl)-imidazolium-1-yl)pentyl)-imidazolium bromide] was run?
Its activity at 10 µM is 53.9%.

Which activity at 10 µM (nine NSCLC cell lines) does the source give for `c1ccc2cc(Cn3cc[n+](CCCCCCn4cc[n+](Cc5ccc6ccccc6c5)c4)c3)ccc2c1` [Compound 6, 1-(naphthalen-2-ylmethyl)-3-(6-(3-(naphthalen-2-ylmethyl)-imidazolium-1-yl)hexyl)-imidazolium bromide] here?
The activity at 10 µM was 47.3%.

`c1ccc2cc(Cn3cc[n+](CCCCCCCn4cc[n+](Cc5ccc6ccccc6c5)c4)c3)ccc2c1` [Compound 7, 1-(naphthalen-2-ylmethyl)-3-(7-(3-(naphthalen-2-ylmethyl)-imidazolium-1-yl)heptyl)-imidazolium bromide] was tested. Which activity at 10 µM (nine NSCLC cell lines) did it give?
Its activity at 10 µM is 30%.

Which “TGI NCI-H23” value (NCI-H23) does the source give for `[Br-].[Br-].c1ccc2cc(Cn3cc[n+](CCCCCCCCCCn4cc[n+](Cc5ccc6ccccc6c5)c4)c3)ccc2c1` [Compound 10, 1-(naphthalen-2-ylmethyl)-3-(10-(3-(naphthalen-2-ylmethyl)-imidazolium-1-yl)decyl)-imidazolium bromide] here?
Its value is 3.35 µM.

What about the tolerability (C57BL/6 mice) of the same compound?
The tolerability was “well tolerated”.

What about the “TGI EKVX” value (EKVX) of the same compound?
Its value is 9.07 µM.

What about the “TGI HOP-92” value (HOP-92) of the same compound?
The value was 2.96 µM.

What about the activity at 10 µM (NCI-H522 [3]) of the same compound?
The activity at 10 µM was -72.3%.

What about the “TGI A549/ATCC” value (A549/ATCC) of the same compound?
Its value is 13.3 µM.

What about the GI50 (NSCLC cell lines) of the same compound?
The GI50 was 0.396 to 3.55 µM.

What about the CC50 (NSCLC cell lines) of the same compound?
The CC50 was 15.2 to 58.4 µM.

And the activity at 10 µM (nine NSCLC cell lines)?
The activity at 10 µM was 2.47%.

What about the “TGI NCI-H522” value (NCI-H522 [4]) of the same compound?
Its value is 1.94 µM.

What about the “TGI HOP-62” value (HOP-62) of the same compound?
Its value is 7.24 µM.

Which “TGI NCI-H460” value (NCI-H460 [5]) does the source give for `[Br-].[Br-].c1ccc2cc(Cn3cc[n+](CCCCCCCCCCCCn4cc[n+](Cc5ccc6ccccc6c5)c4)c3)ccc2c1` [Compound 12, 1-(naphthalen-2-ylmethyl)-3-(12-(3-(naphthalen-2-ylmethyl)-imidazolium-1-yl)dodecyl)-imidazolium bromide] here?
The value was 2.96 µM.

And the “TGI NCI-H23” value (NCI-H23)?
Its value is 2.40 µM.

And the “TGI NCI-H226” value (NCI-H226)?
The value was 5.52 µM.

What about the “TGI EKVX” value (EKVX) of the same compound?
The value was 4.20 µM.

And the “TGI HOP-92” value (HOP-92)?
The value was 1.40 µM.

And the “TGI NCI-H322M” value (NCI-H322M)?
The value was 3.90 µM.

What about the “TGI A549/ATCC” value (A549/ATCC) of the same compound?
Its value is 3.57 µM.

And the GI50 (NSCLC cell lines)?
Its GI50 is 0.47 to 0.984 µM.

What about the CC50 (NSCLC cell lines) of the same compound?
The CC50 was 7.29 to 14.6 µM.

What about the IC50 ([2]; Homo sapiens, 72 h, read-out: IC50 values for three of the four cell lines) of the same compound?
Its IC50 is < 1 µM.

What about the activity at 10 µM (NCI-H460 [6]) of the same compound?
Its activity at 10 µM is -69.9%.

And the activity at 10 µM (nine NSCLC cell lines)?
Its activity at 10 µM is -60.9%.

And the “TGI NCI-H522” value (NCI-H522 [4])?
The value was 1.25 µM.

And the “TGI HOP-62” value (HOP-62)?
Its value is 2.65 µM.
